ChEMBL document CHEMBL3392957, “The discovery of 1,2,3,9b-tetrahydro-5H-imidazo[2,1-a]isoindol-5-ones as a new class of respiratory syncytial virus (RSV) fusion inhibitors. Part 1” (Bioorg Med Chem Lett, 2015)
pEC50: −log10 of the molar value.

Tests used:
[1] = system: Respiratory syncytial virus; assay: Selectivity ratio of EC50 for Respiratory syncytial virus A Long harboring F protein D489Y mutant infected in human Hep2 cells to EC50 for wild-type Respiratory syncytial virus A Long infected in human Hep2 cells
[2] = Cytotoxicity against human Hep2 cells after 5 days by MTT assay; assay type: cell-based, HEp-2
How it was run: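 Uninfected HEp2 cells (1.0 × 10⁴/well) with serially diluted compound, 5 days at 37 °C in 5% CO₂; viability by MTT (1 mg/ml, 2 h), isopropanol, absorbance 540 nm; CC₅₀ by non-linear regression.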

[3] = system: Respiratory syncytial virus; assay: Antiviral activity against Respiratory syncytial virus A2 infected in human Hep2 cells assessed as inhibition of virus-induced cytopathicity after 5 days by MTT assay; assay type: functional, organism-based; details: A2, HEp-2, 120 h
How it was run: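 HEp2 cells (1.0 × 10⁴/well) infected at low moi (e.g. RSV A2 at moi 0.01) and added to serially diluted compound; 5 days at 37 °C, 5% CO₂. CPE read by MTT (1 mg/ml, 2 h, 37 °C), isopropanol, absorbance 540 nm; EC₅₀ by non-linear regression. SD given where n > 2.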

Row | Compound | Ratio EC50 [1] | CC50 at 120 h [2] [µM] | pEC50 [3]
1 | O=c1n(Cc2nc3ccccc3n2CCCCO)c2cnccc2n1C1CC1 | 380 |  | 
2 | Cc1nnnn1/N=C/c1ccc(O)c(C(c2ccc(O)cc2)c2cc(/C=N/n3nnnc3C)ccc2O)c1 | >1400 |  | 
3 | O=C(c1ccccc1)N1CCN2C(=O)c3ccccc3C12c1ccc(Cl)cc1 (racemic) |  | > 20 | 6.35
4 | O=C(c1ccc(F)cc1)N1CCN2C(=O)c3ccccc3C12c1ccccc1 (racemic) |  | > 20 | 5.96
5 | Cc1ccc(C(=O)N2CCN3C(=O)c4ccccc4C23c2ccc(Cl)cc2)cc1 (racemic) |  | 17 | 5.24
6 | O=C1c2ccccc2C2(c3ccc(Cl)cc3)NCCN12 (racemic) |  | > 70 | < 4.70
7 | O=C(c1ccc(C(F)(F)F)cc1)N1CCN2C(=O)c3ccccc3C12c1ccc(Cl)cc1 (racemic) |  | 17 | < 4.70
8 | O=C(c1ccc(OC(F)(F)F)cc1)N1CCN2C(=O)c3ccccc3C12c1ccc(Cl)cc1 (racemic) |  | 5.7 | < 4.70
9 | COc1ccc(C(=O)N2CCN3C(=O)c4ccccc4C23c2ccc(Cl)cc2)cc1 (racemic) |  | 16 | < 4.70
10 | O=C(c1ccc(F)cc1)N1CCN2C(=O)c3ccccc3C12 (racemic) |  | > 20 | < 4.70
11 | O=C(c1ccc(F)cc1)N1CCN2C(=O)c3ccccc3C12c1ccc(F)cc1 (racemic) |  | > 20 | 6.15
12 | O=C(c1ccc(F)cc1)N1CCN2C(=O)c3ccccc3C12c1ccc(C(F)(F)F)cc1 (racemic) |  | > 20 | 6.29
13 | Cc1ccc(C23c4ccccc4C(=O)N2CCN3C(=O)c2ccc(F)cc2)cc1 (racemic) |  | > 20 | 6.74
14 | CCc1ccc(C23c4ccccc4C(=O)N2CCN3C(=O)c2ccc(F)cc2)cc1 (racemic) |  | > 18 | 6.68
15 | CCCc1ccc(C23c4ccccc4C(=O)N2CCN3C(=O)c2ccc(F)cc2)cc1 (racemic) |  | 18 | 6.57
16 | CC(C)c1ccc(C23c4ccccc4C(=O)N2CCN3C(=O)c2ccc(F)cc2)cc1 (racemic) |  | > 20 | 5.92
17 | O=C(c1ccc(F)cc1)N1CCN2C(=O)c3ccccc3C12c1ccccn1 (racemic) |  | > 20 | < 4.70
18 | O=C(c1ccc(F)cc1)N1CCN2C(=O)c3ccccc3C12c1cccnc1 (racemic) |  | > 20 | 5.00
19 | COc1ccc(C23c4ccccc4C(=O)N2CCN3C(=O)c2ccc(F)cc2)cc1 (racemic) |  | > 20 | 6.28
20 | O=C(c1ccc(F)cc1)N1CCN2C(=O)c3ccccc3C12c1ccc(O)cc1 (racemic) |  | > 20 | 4.96
21 | CCOc1ccc(C23c4ccccc4C(=O)N2CCN3C(=O)c2ccc(F)cc2)cc1 (racemic) |  | > 20 | 6.70
22 | CCCOc1ccc(C23c4ccccc4C(=O)N2CCN3C(=O)c2ccc(F)cc2)cc1 (racemic) |  | > 20 | 6.20
23 | CC(C)Oc1ccc(C23c4ccccc4C(=O)N2CCN3C(=O)c2ccc(F)cc2)cc1 (racemic) |  | > 20 | 5.96
24 | O=C(c1ccc(F)cc1)N1CCN2C(=O)c3ccccc3C12c1ccc(OCC2CC2)cc1 (racemic) |  | > 20 | 7.10
25 | N#CCOc1ccc(C23c4ccccc4C(=O)N2CCN3C(=O)c2ccc(F)cc2)cc1 (racemic) |  | > 17 | 6.62
26 | COCCOc1ccc(C23c4ccccc4C(=O)N2CCN3C(=O)c2ccc(F)cc2)cc1 (racemic) |  | > 16 | 6.60
27 | COC(=O)COc1ccc(C23c4ccccc4C(=O)N2CCN3C(=O)c2ccc(F)cc2)cc1 (racemic) |  | > 16 | 5.48
